{"source": "ChEMBL document CHEMBL3407479", "about": "“Structure-activity relationship for the oxadiazole class of antibiotics” (J Med Chem, 2015)", "key": {"Enterococcus faecium [1]": {"tested_on": "Enterococcus faecium", "test": "Antibacterial activity against vancomycin-resistant Enterococcus faecium 106 clinical isolate after 16 to 20 hrs by broth microdilution method"}, "[2]": {"tested_on": "Staphylococcus epidermidis", "test": "Antibacterial activity against Staphylococcus epidermidis ATCC 35547 after 16 to 20 hrs by broth microdilution method", "format": "functional"}, "Streptococcus pyogenes": {"tested_on": "Streptococcus pyogenes", "test": "Antibacterial activity against Streptococcus pyogenes ATCC 49399 after 16 to 20 hrs by broth microdilution method", "format": "functional"}, "Enterococcus faecalis [3]": {"tested_on": "Enterococcus faecalis", "test": "Antibacterial activity against Enterococcus faecalis ATCC 29212 after 16 to 20 hrs by broth microdilution method", "format": "functional"}, "Enterococcus faecium [4]": {"tested_on": "Enterococcus faecium", "test": "Antibacterial activity against Enterococcus faecium NCTC 7171 after 16 to 20 hrs by broth microdilution method", "format": "functional"}, "Staphylococcus aureus [5]": {"tested_on": "Staphylococcus aureus", "test": "Antibacterial activity against methicillin-sensitive Staphylococcus aureus ATCC 29213 after 16 to 20 hrs by broth microdilution method", "format": "functional"}, "Staphylococcus aureus [6]": {"tested_on": "Staphylococcus aureus", "test": "Antibacterial activity against vancomycin/methicillin-resistant Staphylococcus aureus VRS2 clinical isolate after 16 to 20 hrs by broth microdilution method", "format": "functional"}, "Staphylococcus aureus [7]": {"tested_on": "Staphylococcus aureus", "test": "Antibacterial activity against vancomycin/methicillin-resistant Staphylococcus aureus VRS1 clinical isolate after 16 to 20 hrs by broth microdilution method", "format": "functional"}, "Streptococcus oralis": {"tested_on": "Streptococcus oralis", "test": "Antibacterial activity against Streptococcus oralis ATCC 9811 after 16 to 20 hrs by broth microdilution method", "format": "functional"}, "Staphylococcus aureus [8]": {"tested_on": "Staphylococcus aureus", "test": "Antibacterial activity against mecA-positive, methicillin/oxacillin/tetracycline-resistant and vancomycin/linezolid susceptible Staphylococcus aureus COL after 16 to 20 hrs by broth microdilution method", "format": "functional"}, "Enterococcus faecium [9]": {"tested_on": "Enterococcus faecium", "test": "Antibacterial activity against vancomycin-susceptible Enterococcus faecium 119-39A clinical isolate after 16 to 20 hrs by broth microdilution method", "format": "functional"}, "[10]": {"test": "Plasma protein binding in human at 10 uM after 6 hrs by equilibrium dialysis assay", "format": "ADME, cell-free"}, "Staphylococcus aureus [11]": {"tested_on": "Staphylococcus aureus", "test": "Antibacterial activity against mecA-positive, methicillin/oxacillin/tetracycline-resistant and vancomycin/linezolid susceptible Staphylococcus aureus ATCC 27660 after 16 to 20 hrs by broth microdilution method", "format": "functional"}, "Enterococcus faecalis [12]": {"tested_on": "Enterococcus faecalis", "test": "Antibacterial activity against vancomycin-susceptible Enterococcus faecalis 201 clinical isolate after 16 to 20 hrs by broth microdilution method", "format": "functional"}, "Staphylococcus aureus [13]": {"tested_on": "Staphylococcus aureus", "test": "Antibacterial activity against mecA-positive, ciprofloxacin/gentamicin/oxacillin/penicillin/linezolid-resistant Staphylococcus aureus NRS119 after 16 to 20 hrs by broth microdilution method", "format": "functional"}, "HepG2": {"tested_on": "HepG2", "test": "Cytotoxicity against human HepG2 cells assessed as cell viability after 16 hrs by XTT assay", "format": "cell-based", "conditions": "HepG2, 16 h", "summary_of_the_method": "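HepG2 cells were run in triplicate in an XTT viability assay. IC50 was derived from the concentration–response data.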"}, "Staphylococcus aureus [14]": {"tested_on": "Staphylococcus aureus", "test": "Antibacterial activity against mecA-positive, ciprofloxacin/gentamicin/oxacillin/penicillin/linezolid-resistant Staphylococcus aureus NRS120 after 16 to 20 hrs by broth microdilution method", "format": "functional"}, "[15]": {"tested_on": "Staphylococcus haemolyticus", "test": "Antibacterial activity against Staphylococcus haemolyticus ATCC 29970 after 16 to 20 hrs by broth microdilution method", "format": "functional"}, "Bacillus cereus": {"tested_on": "Bacillus cereus", "test": "Antibacterial activity against Bacillus cereus ATCC 13061 after 16 to 20 hrs by broth microdilution method", "format": "functional"}, "Bacillus licheniformis": {"tested_on": "Bacillus licheniformis", "test": "Antibacterial activity against Bacillus licheniformis ATCC 12759 after 16 to 20 hrs by broth microdilution method", "format": "functional"}, "Enterococcus faecalis [16]": {"tested_on": "Enterococcus faecalis", "test": "Antibacterial activity against vancomycin-resistant Enterococcus faecalis 99 clinical isolate after 16 to 20 hrs by broth microdilution method", "format": "functional"}, "[17]": {"test": "AUC (0 to 8 hrs) in ICR mouse at 50 mg/kg, iv", "format": "ADME, organism-based", "set-up": "time < 8 hr, dose 50 mg/kg, route intravenous", "conditions": "plasma"}, "[18]": {"test": "Plasma protein binding in human by equilibrium dialysis assay"}}}
{"smiles": "CN[C@H](CC(C)C)C(=O)N[C@H]1C(=O)N[C@@H](CC(N)=O)C(=O)N[C@H]2C(=O)N[C@H]3C(=O)N[C@H](C(=O)N[C@H](C(=O)O)c4cc(O)cc(O)c4-c4cc3ccc4O)[C@H](O)c3ccc(c(Cl)c3)Oc3cc2cc(c3O[C@@H]2O[C@H](CO)[C@@H](O)[C@H](O)[C@H]2O[C@H]2C[C@](C)(N)[C@H](O)[C@H](C)O2)Oc2ccc(cc2Cl)[C@H]1O", "note": "[VANCOMYCIN]", "values": [{"measurement": "MIC", "setting": "Enterococcus faecium [1]", "value": 256, "unit": "µg/mL"}, {"measurement": "MIC", "setting": "[2]", "value": 16, "unit": "µg/mL"}, {"measurement": "MIC", "setting": "Streptococcus pyogenes", "value": 0.6, "unit": "µg/mL"}, {"measurement": "MIC", "setting": "Enterococcus faecalis [3]", "value": 2, "unit": "µg/mL"}]}
{"smiles": "C#Cc1c[nH]nc1-c1nc(-c2ccc(Oc3ccc(C(F)(F)F)cc3)cc2)no1", "values": [{"measurement": "MIC", "setting": "Enterococcus faecium [4]", "value": "> 128", "unit": "µg/mL"}, {"measurement": "MIC", "setting": "Staphylococcus aureus [5]", "value": 0.25, "unit": "µg/mL"}, {"measurement": "MIC", "setting": "Staphylococcus aureus [6]", "value": 0.5, "unit": "µg/mL"}, {"measurement": "MIC", "setting": "Enterococcus faecium [1]", "value": "> 128", "unit": "µg/mL"}, {"measurement": "MIC", "setting": "Staphylococcus aureus [7]", "value": 1, "unit": "µg/mL"}, {"measurement": "MIC", "setting": "[2]", "value": "> 128", "unit": "µg/mL"}, {"measurement": "MIC", "setting": "Streptococcus oralis", "value": "> 128", "unit": "µg/mL"}, {"measurement": "MIC", "setting": "Staphylococcus aureus [8]", "value": "> 128", "unit": "µg/mL"}, {"measurement": "MIC", "setting": "Enterococcus faecium [9]", "value": "> 128", "unit": "µg/mL"}, {"measurement": "PPB", "setting": "[10]", "value": 96.4, "unit": "%"}, {"measurement": "MIC", "setting": "Streptococcus pyogenes", "value": "> 128", "unit": "µg/mL"}, {"measurement": "MIC", "setting": "Staphylococcus aureus [11]", "value": 0.5, "unit": "µg/mL"}, {"measurement": "MIC", "setting": "Enterococcus faecalis [12]", "value": "> 128", "unit": "µg/mL"}, {"measurement": "MIC", "setting": "Staphylococcus aureus [13]", "value": 32, "unit": "µg/mL"}, {"measurement": "IC50", "setting": "HepG2", "value": 9.8, "unit": "µg/mL"}, {"measurement": "MIC", "setting": "Enterococcus faecalis [3]", "value": "> 128", "unit": "µg/mL"}, {"measurement": "MIC", "setting": "Staphylococcus aureus [14]", "value": "> 128", "unit": "µg/mL"}, {"measurement": "MIC", "setting": "[15]", "value": "> 128", "unit": "µg/mL"}, {"measurement": "MIC", "setting": "Bacillus cereus", "value": "> 128", "unit": "µg/mL"}, {"measurement": "MIC", "setting": "Bacillus licheniformis", "value": "> 128", "unit": "µg/mL"}, {"measurement": "MIC", "setting": "Enterococcus faecalis [16]", "value": "> 128", "unit": "µg/mL"}]}
{"smiles": "Oc1ccc(-c2nc(-c3ccc(Oc4ccc(C(F)(F)F)cc4)cc3)no2)cc1", "values": [{"measurement": "AUC(0-t) at 8 h", "setting": "[17]", "value": 44200, "unit": "ng·h/mL"}, {"measurement": "MIC", "setting": "Enterococcus faecium [4]", "value": 2, "unit": "µg/mL"}, {"measurement": "MIC", "setting": "Staphylococcus aureus [5]", "value": 1, "unit": "µg/mL"}, {"measurement": "MIC", "setting": "Staphylococcus aureus [6]", "value": 2, "unit": "µg/mL"}, {"measurement": "MIC", "setting": "Enterococcus faecium [1]", "value": 2, "unit": "µg/mL"}, {"measurement": "MIC", "setting": "Staphylococcus aureus [7]", "value": 2, "unit": "µg/mL"}, {"measurement": "MIC", "setting": "[2]", "value": 2, "unit": "µg/mL"}, {"measurement": "MIC", "setting": "Streptococcus oralis", "value": 32, "unit": "µg/mL"}, {"measurement": "MIC", "setting": "Staphylococcus aureus [8]", "value": 2, "unit": "µg/mL"}, {"measurement": "MIC", "setting": "Enterococcus faecium [9]", "value": 1, "unit": "µg/mL"}, {"measurement": "PPB", "setting": "[10]", "value": 99.9, "unit": "%"}, {"measurement": "MIC", "setting": "Streptococcus pyogenes", "value": 32, "unit": "µg/mL"}, {"measurement": "MIC", "setting": "Staphylococcus aureus [11]", "value": 2, "unit": "µg/mL"}, {"measurement": "MIC", "setting": "Enterococcus faecalis [12]", "value": 2, "unit": "µg/mL"}, {"measurement": "MIC", "setting": "Staphylococcus aureus [13]", "value": 2, "unit": "µg/mL"}, {"measurement": "IC50", "setting": "HepG2", "value": 25.8, "unit": "µg/mL"}, {"measurement": "MIC", "setting": "Enterococcus faecalis [3]", "value": 2, "unit": "µg/mL"}, {"measurement": "MIC", "setting": "Staphylococcus aureus [14]", "value": 2, "unit": "µg/mL"}, {"measurement": "MIC", "setting": "[15]", "value": 2, "unit": "µg/mL"}, {"measurement": "MIC", "setting": "Bacillus cereus", "value": 2, "unit": "µg/mL"}, {"measurement": "MIC", "setting": "Bacillus licheniformis", "value": 2, "unit": "µg/mL"}, {"measurement": "MIC", "setting": "Enterococcus faecalis [16]", "value": 2, "unit": "µg/mL"}]}
{"smiles": "CO[C@H]1/C=C/O[C@@]2(C)Oc3c(C)c(O)c4c(O)c(c(/C=N/N5CCN(C)CC5)c(O)c4c3C2=O)NC(=O)/C(C)=C\\C=C\\[C@H](C)[C@H](O)[C@@H](C)[C@@H](O)[C@@H](C)[C@H](OC(C)=O)[C@@H]1C", "note": "[RIFAMPIN]", "values": [{"measurement": "fraction unbound", "setting": "[18]", "value": "< 0.09"}]}
{"smiles": "FC(F)(F)c1ccc(Oc2ccc(-c3noc(-c4c[nH]cn4)n3)cc2)cc1", "values": [{"measurement": "MIC", "setting": "Enterococcus faecium [4]", "value": 8, "unit": "µg/mL"}, {"measurement": "MIC", "setting": "Staphylococcus aureus [5]", "value": 2, "unit": "µg/mL"}, {"measurement": "MIC", "setting": "Staphylococcus aureus [7]", "value": 1, "unit": "µg/mL"}, {"measurement": "MIC", "setting": "[2]", "value": 32, "unit": "µg/mL"}, {"measurement": "MIC", "setting": "Streptococcus oralis", "value": "> 128", "unit": "µg/mL"}, {"measurement": "MIC", "setting": "Staphylococcus aureus [8]", "value": 32, "unit": "µg/mL"}, {"measurement": "PPB", "setting": "[10]", "value": 93.5, "unit": "%"}, {"measurement": "MIC", "setting": "Streptococcus pyogenes", "value": 128, "unit": "µg/mL"}, {"measurement": "MIC", "setting": "Staphylococcus aureus [13]", "value": 4, "unit": "µg/mL"}, {"measurement": "IC50", "setting": "HepG2", "value": 31.5, "unit": "µg/mL"}, {"measurement": "MIC", "setting": "[15]", "value": 16, "unit": "µg/mL"}]}
